Data on ten compounds can be found in ChEMBL document CHEMBL3526008, “Identification of amiodarone metabolites in human bile by ultraperformance liquid chromatography/quadrupole time-of-flight mass spectrometry” (Drug Metab Dispos, 2011).

A short description of series [1]: Drug level in human liver S9 fraction assessed as alcohol dehydrogenase-mediated compound formation treated with 50 uM amiodarone for 60 mins by UPLC-Q/TOF mass spectrometry in presence of NADPH. In kind it is ADME, subcellular. To be noted: s9, 1 h. In short, it runs like this:
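Human liver S9 (2.0 mg/ml) in 100 mM potassium phosphate pH 7.4 at 37°C. Preincubated 10 min with or without 5 μM 4-methylpyrazole (final), then 50 μM amiodarone added. Incubated 60 min with 2.0 mM NADPH. Carboxylic acid metabolite compared by LC/MS between incubations with and without 4-MP. Duplicates.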

A short description of series [2]: Drug level in arrhythmia patient bile treated with amiodarone at 200 mg/day, po for 7 days by UPLC-Q/TOF mass spectrometry. In kind it is ADME, organism-based. The following applies: human, in vivo, 168 h. In outline:
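Three arrhythmia patients (66-89 y, 1 male, 2 female) with T-tube drainage after hepatobiliary surgery. Bile collected from T-tube at 1-h intervals (about 10 ml) over 24 h, stored at -20°C. Glucuronides hydrolysed with β-glucuronidase in 1 M citrate pH 5.0, 37°C, 16 h. Profiled by UPLC-Q/TOF on HSS T3 column, formic acid/acetonitrile gradient, ES+, m/z 80–1000.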

A short description of series [3]: Retention time of the compound by UPLC-Q/TOF mass spectrometry. It counts as physicochemical. In outline:
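UPLC on HSS T3 column (1.8 μm, 2.1 × 100 mm). Mobile phase 0.05% formic acid in water and in acetonitrile. Q/TOF detection in ES+ with leucine enkephalin lock mass.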

Series [4] is described as follows: Drug level in human liver S9 fraction assessed as compound formation treated with 50 uM amiodarone for 60 mins by UPLC-Q/TOF mass spectrometry in presence of NADPH. It counts as ADME, subcellular. To be noted: s9, 1 h. In outline:
(§1)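 Pooled human liver S9 at 2.0 mg/ml protein in 100 mM potassium phosphate pH 7.4, 37°C. Amiodarone 50 μM (DMSO 0.1% final). 3 min preincubation, then started with 2.0 mM NADPH. Quenched at 60 min with equal volume of ice-cold acetonitrile. Controls lacked NADPH or substrate. Duplicates. Read-out by UPLC-Q/TOF MS and UPLC-UV.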

A further series has as its system Liver microsome. The series can be described thus: Drug level in human liver microsomes assessed as compound formation treated with 50 uM amiodarone for 60 mins by UPLC-Q/TOF mass spectrometry in presence of NADPH. In kind it is ADME. To be noted: 1 h. In short, it runs like this: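 Pooled human liver microsomes at 1.0 mg/ml protein in 100 mM potassium phosphate pH 7.4, 37°C. Amiodarone 50 μM (DMSO 0.1% final). 3 min preincubation, then started with 2.0 mM NADPH. Stopped at 60 min with equal volume of ice-cold acetonitrile. Controls lacked NADPH or substrate. Duplicates. Analysed by UPLC-Q/TOF MS.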
(Liver microsomes are a subcellular fraction often used to study metabolism.)

A short description of series [5]: Drug level in human liver S9 fraction assessed as compound formation treated with 50 uM amiodarone for 60 mins by LC-UV analysis in presence of NADPH. In kind it is ADME, subcellular. To be noted: s9, 1 h. In outline:
as §1

Regarding `CCN(CC)CCOc1c(I)cc(C(=O)c2c(CCCC(=O)O)oc3ccccc23)cc1I`, the Drug metabolism result in series [1] and in series [2] was “metabolite_detected” each time. The Retention_time in series [3] was determined as 14.2 min.
For `CCNCCOc1c(I)cc(C(=O)c2c(CCCC(=O)O)oc3ccccc23)cc1I`, the Drug metabolism result in series [2] and in series [4] was “metabolite_detected” throughout. In series [3], this compound registered a Retention_time of 13.4 min.
For `CCCCc1oc2cc(O)ccc2c1C(=O)c1cc(I)c(OCCN(CC)CC)c(I)c1`, the Drug metabolism result (in series [2]; with Liver microsome; in series [4]) was “metabolite_detected” throughout. The compound further gave a Retention_time in series [3] of 15.5 min.
As for `CCCCc1oc2ccccc2c1C(=O)c1cc(I)c(O)c(I)c1`, the Drug metabolism result (in series [2]; with Liver microsome; in series [4]) was “metabolite_detected” throughout. The Retention_time in series [3] was 16.3 min.
Regarding `CCN(CC)CCOc1c(I)cc(C(=O)c2c(CCC(C)O)oc3ccccc23)cc1I` (stereo not drawn), the Drug metabolism entry (in series [2]; in the series on Liver microsome; in series [4]) was “metabolite_detected” in each case. The same compound registered a Retention_time in series [3] of 14.5 min.
As to `CCN(CC)CCOc1c(I)cc(C(=O)c2c(CCCCO)oc3ccccc23)cc1I`, the Drug metabolism entry (in series [2]; in the series on Liver microsome; in series [4]) was “metabolite_detected” each time. Also, in series [3], the Retention_time is on record as 14.3 min.
As for `CCCCc1oc2ccccc2c1C(=O)c1cc(I)c(OCCNCC)c(I)c1` [DESETHYLAMIODARONE], the Drug metabolism result (in series [5]; in series [2]; in the series with Liver microsome; in series [4]) was “metabolite_detected” in each case. This compound displayed a Retention_time in series [3] of 17 min.
Consider `CCCCc1oc2ccccc2c1C(=O)c1cc(I)c(OCCO)c(I)c1`, for which the Drug metabolism entry (in series [2]; in the series on Liver microsome; in series [4]) was “metabolite_detected” each time. The compound further displayed a Retention_time in series [3] of 21.5 min.
As for `CCCCc1oc2ccccc2c1C(=O)c1ccc(OCCNCC)c(I)c1`, the Drug metabolism entry (in series [2]; with Liver microsome; in series [4]) was “metabolite_detected” in each case. Also, the Retention_time in series [3] is 16.2 min.
For the compound `CCN(CC)CCOc1ccc(C(=O)c2c(CCCC(=O)O)oc3ccccc23)cc1I`, the Drug metabolism entry in series [2] and in series [4] was “metabolite_detected” throughout. In addition, the Retention_time in series [3] turned out to be 13.3 min.
